The full list was thinned out, with hits kept by preference.
Dynein transport: inhibitors of GR-EGFP nuclear translocation, primary screen, dynein cargo transport inhibitor project, imaging, high-content, 3617.4 mouse cells | test concentration mostly 20 µM; stimulated with dexamethasone, 1 µM; hits give low values | z-score, hits read low | 220,000 compounds, 0.47% hits | AID 1381, 2008;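 active = plate z-score of nuclear minus cytoplasmic receptor signal below a set negative limit, without overly bright fluorescence or cell loss, cut at about -3.5 in these data, passing the limit was not always enough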;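 note: z-score of nuclear minus cytoplasmic ring GR-EGFP intensity difference per well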
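Schedule: 48 h induction, then 1 h compound, then 30 min agonist, 37 °C. Buffer or medium: tetracycline-free induction medium containing charcoal-stripped FBS. Reagent: 1.0 µM final dexamethasone stimulus. Evaluation: nuclear versus cytoplasmic GR-EGFP signal, averaged per well. Signal: high-content fluorescence imaging after fixation.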
UPR XBP1 act: activators of adaptive XBP1 UPR arm, primary screen, cell-based, CHO-XBP1 luciferase reporter, luminescence, uHTS; IRE1-XBP1 UPR activation; percent of tunicamycin response, DMSO as zero; activation, % at 20 µM; 330,000 compounds, 0.33% hits;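 active = versus positive control, 20 µM dose yields 30% or more activation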;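 note: 100% = tunicamycin at 10 µg/mL and 0% = DMSO only wells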
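Assay system: IRE1-XBP1 luciferase reporter CHO line. Input: 1000 cells/well. Buffer or medium: F12 with 10% serum. Doses: 20 µM, 1% DMSO. Times: overnight seeding at 37 °C, 6 h compound treatment at 37 °C. Technique: Steady-Glo luciferase glow luminescence, 10 min after reagent addition.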
CHOP inhibitor: inhibitors of CHOP promoter induction, primary screen, cell-based, unfolded protein response, luciferase reporter. CHO-K1 CHOP-promoter luciferase, tunicamycin-induced, 15-18 h. inhibition, % at 10 µM. 220,000 compounds, 3.8% hits;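 active = compounds that reduced the stress-induced luciferase reporter signal by more than about 70% of percent inhibition, limit read from the data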;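 note: 0% = tunicamycin plus vehicle and 100% = wells without tunicamycin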
Lmaj promast: Leishmania major promastigote growth inhibition, primary screen. Leishmania major promastigotes, resazurin fluorescence viability. inhibition, % at 10 µM. 200,000 compounds, 9% hits. AID 1063, 2008; in the data active = inhibition above about 50%;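 note: promastigotes grown with compound for 44 hours at 28 °C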
CHOP UPR activ: activators of apoptotic CHOP UPR arm, primary screen, cell-based, CHO-CHOP luciferase reporter, luminescence, uHTS | UPR activation; percent of tunicamycin response over DMSO baseline | activation, % at 10 µM | 330,000 compounds, 0.34% hits | AID 449763, 2010;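 active = at 10 µM dose, activation of 40% or more, normalized to positive control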;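 note: 100% = tunicamycin at 10 µg/mL and 0% = DMSO alone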
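Dosing – one dose, 10 µM in 0.5% DMSO · System – CHO-CHOP cells, stable luciferase reporter of PERK-eIF2a-CHOP signalling · Input – 500 cells/well · Control set – tunicamycin 10 µg/mL final as positive, DMSO-only wells as negative · Timing – 6 h compound treatment, 37 °C · Measure – % activation vs tunicamycin · Technique – luminescence read with Steady-Glo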
T cruzi repl: inhibitors of intracellular T. cruzi growth, primary screen, luminescence, NIH3T3 host cells; inhibition, % (concentration not given with the values); 300,000 compounds, 1.4% hits; T. cruzi beta-gal in NIH3T3, 90 h;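 active = mean inhibition across valid replicates above about 55%, limit read from the data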;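 note: signal also drops with host cell toxicity which is not excluded here; 0% = plate median of DMSO wells and 100% = zero luminescence signal; higher percent means less beta-gal luminescence so fewer parasites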
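System: Mouse NIH/3T3 fibroblasts infected with β-gal-expressing T. cruzi Tulahuen C4 | Quantity: NIH/3T3 cells, 5,000 per well | Reagent: 5000 reporter trypomastigotes per well | Dosing: Compound pinned at 50 nL/well, DMSO | Schedule: 3 h host attachment, then at least 90 h co-culture | Detection: GalScreen luminescence, 60 min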
The depositor's hits bear a star; · = not tested or not shown.

SMILES | Dynein transport | UPR XBP1 act | CHOP inhibitor | Lmaj promast | CHOP UPR activ | T cruzi repl
Clc1ccccc1CN1CCC(Cc2ccccc2)CC1 | 0.114 | 0.0 | 48.3 | 33.0 | -1.2 | -1.8
O=C(Nc1ccc(Cl)c(Cl)c1)OCc1cccnc1 | -1.21 | 2.5 | 24.6 | 3.0 | 4.9 | 65.3*
S=C(NCCc1ccccc1)NC1CC2CCC(C1)N2Cc1ccccc1 (configuration not stated) | -0.0568 | -3.2 | 32.1 | 94.2* | 1.6 | 17.7
CC(C(=O)Nc1ccc([N+](=O)[O-])cc1)N1CCN(C/C=C/c2ccccc2)CC1 (configuration not stated) | 0.475 | -2.3 | 20.9 | 81.9* | 0.8 | 17.4
Cc1ccc(Sc2ncccc2C(=O)O)c(C)c1 | -0.706 | -3.5 | -0.3 | -0.9 | 1.3 | -0.6
CC1(C)Cc2c(C#N)c(N3CCN(C(=O)c4ccco4)CC3)nc(Cc3ccccc3)c2CO1 | -0.884 | -6.6 | 87.6* | 89.6* | 3.0 | 5.2
CCN(CC)C(=O)c1ccccc1NC(=O)CN1C(=O)c2ccccc2S1(=O)=O | · | -0.3 | · | · | 2.0 | -11.2
CCOc1ccc(Nc2nc(N3CCCC3)nc(N3CCN(c4ccc(OC)cc4)CC3)n2)cc1 | -0.663 | -0.2 | -14.6 | 54.9* | 1.4 | 61.1*
Cc1csc(NC(=O)CCc2c(C)nc3cc(-c4ccc(Cl)cc4)nn3c2C)n1 | 0.723 | 1.8 | 88.5* | 6.1 | -0.6 | ·
CC(Sc1cnc2ccccc2n1)C(=O)O (configuration not stated) | -0.435 | -0.3 | 17.6 | -7.8 | -0.7 | -7.0
C/C(=N\Nc1nc2ccccc2[nH]1)c1ccc2c(c1)OCCO2 | 0.597 | 12.3 | 5.7 | 99.9* | 2.9 | 56.7*
COc1ccc(/C=C/C(=O)c2c(O)cc(C)oc2=O)c(OC)c1 | -0.977 | -0.4 | -10.3 | 0.7 | 1.3 | -18.2
CCCNCc1cc(Br)ccc1OCC(=O)NCCc1ccccc1 | -0.389 | -1.4 | -4.5 | 51.9* | 1.7 | 5.1
O=C(CCC1CCCCC1)NCCS(=O)(=O)N1CCN(c2ccc(F)cc2)CC1 | · | 0.8 | · | · | -0.2 | -5.4
Cc1cccc(CCNC(=O)CCNC(=O)Cn2ccc3ccccc3c2=O)c1 | 0.855 | -0.1 | 31.1 | -6.1 | 1.7 | -10.5
Cc1ccc(-c2cc(C(=O)N/N=C/c3c(C)nn(-c4ccccc4)c3C)[nH]n2)cc1 | 0.137 | · | 36.1 | 70.7* | · | 18.2
CC(=O)N1CCN(c2ccccc2NC(=O)COc2ccc(Br)cc2)CC1 | 1.55 | -2.5 | -0.8 | 25.6 | 0.6 | 19.1
CCOc1cc(/C=N/NC(=O)COc2ccc(Cl)cc2)ccc1OS(=O)(=O)c1ccccc1 | -0.578 | 1.6 | 81.0* | 95.6* | 1.9 | 40.1
CC(C)(C)C1CCC(=NNS(=O)(=O)c2ccc(Br)cc2)CC1 (configuration not stated) | -0.47 | -2.0 | 91.7* | -11.4 | -0.3 | -0.2
O=C1CC(Sc2nnnn2C2CCCCC2)C(=O)N1c1ccccc1 (configuration not stated) | -0.269 | -10.2 | 6.8 | -2.4 | 4.7 | 32.9
Cc1cccc(OCCCn2ccnc2)c1 | -1.4 | -0.2 | 0.2 | 98.4* | -0.2 | 20.1
Cc1ccc(/C=N/NC(=O)CSc2nc3ccccc3c(=O)n2-c2ccccc2C)s1 | 0.411 | 2.8 | 21.1 | 13.8 | 5.8 | -1.2
O=C(CC1NCCc2ccccc21)Nc1ccc(Oc2ccccc2)cc1 (configuration not stated) | 0.472 | 0.9 | 50.0 | 99.0* | 0.5 | 41.9
O=C1C2C(C(=O)N1/N=C/c1ccc([N+](=O)[O-])o1)C1C=CC2C12CC2 (configuration not stated) | 1.39 | -0.5 | -43.2 | 89.9* | 0.7 | 15.0
CS(=O)(=O)c1cccc(-c2nnc(NC(=O)c3ccc4ncsc4c3)o2)c1 | · | 2.0 | · | · | 3.1 | -10.5
c1ccc2c(c1)nc(Nc1ccc3c(c1)OCO3)c1nnnn12 | 0.035 | 5.8 | 42.7 | 41.9 | 2.1 | 48.4
